Experimental findings from ChEMBL document CHEMBL1926537, “Catalytic inhibition of eukaryotic topoisomerases I and II by flavonol glycosides extracted from Vicia faba and Lotus edulis” (J Nat Prod, 2011) are described below.

The structures appear in SMILES notation. The source made the active and inactive calls. The calls are words filed in the database; no cut-off is given here.

In test [1] the test system is Triticum aestivum. The test is described as follows: Inhibition of wheat germ topoisomerase 1-mediated relaxation of supercoiled DNA at 500 uM after 45 mins. The gist of the method: (§1)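 Tested at 500 μM, then 75–1000 μM. Percent inhibition derived from the supercoiled fraction on 0.8% agarose gels stained with ethidium; IC50 at 50% inhibition of relaxation; triplicate, mean ± SEM.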

The nature of test [2]: Inhibition of wheat germ topoisomerase 1-mediated relaxation of supercoiled DNA after 45 mins. On the set-up: species or system Triticum aestivum. The gist of the method:
as §1

A further test deals with T1, DNA topoisomerase 1 (Homo sapiens, UniProt P11387).
T1 sequence (P11387 whole entry): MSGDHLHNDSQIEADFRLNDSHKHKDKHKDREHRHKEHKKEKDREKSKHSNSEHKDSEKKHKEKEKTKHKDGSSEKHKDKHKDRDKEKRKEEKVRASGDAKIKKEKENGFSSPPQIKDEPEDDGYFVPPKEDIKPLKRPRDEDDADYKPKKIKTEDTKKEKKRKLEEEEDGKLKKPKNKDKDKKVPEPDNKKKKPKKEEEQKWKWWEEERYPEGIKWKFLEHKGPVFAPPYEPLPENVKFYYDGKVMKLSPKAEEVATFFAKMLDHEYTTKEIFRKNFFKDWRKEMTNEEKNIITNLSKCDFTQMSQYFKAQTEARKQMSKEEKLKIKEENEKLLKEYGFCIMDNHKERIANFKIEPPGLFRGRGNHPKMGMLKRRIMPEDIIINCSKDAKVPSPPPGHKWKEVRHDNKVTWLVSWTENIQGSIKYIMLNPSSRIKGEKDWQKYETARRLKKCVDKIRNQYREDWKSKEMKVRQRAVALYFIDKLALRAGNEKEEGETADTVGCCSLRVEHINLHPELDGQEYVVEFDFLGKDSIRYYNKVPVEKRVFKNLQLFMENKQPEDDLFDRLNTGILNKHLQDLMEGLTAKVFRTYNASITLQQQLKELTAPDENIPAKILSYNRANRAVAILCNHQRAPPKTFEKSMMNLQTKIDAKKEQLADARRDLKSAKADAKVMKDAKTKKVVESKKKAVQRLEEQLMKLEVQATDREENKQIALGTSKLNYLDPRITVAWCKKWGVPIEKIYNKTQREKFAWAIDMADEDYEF
The test can be described thus: Inhibition of human topoisomerase 1-mediated relation of supercoiled DNA after 45 mins. A digest of the protocol:
(§2)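 Screened at 500 μM, then 100–500 μM. Read-out is 0.8% agarose gel with ethidium stain and densitometry of the supercoiled fraction. IC50 is the 50% inhibition of relaxation; triplicate, mean ± SEM.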

The target in test [3] is T2, DNA topoisomerase 1 (Homo sapiens) (UniProt P11387).
T2 sequence (whole entry): T1 sequence (P11387 whole entry)
The test can be described thus: Inhibition of human topoisomerase 1-mediated relation of supercoiled DNA at 500 uM after 45 mins. A digest of the protocol:
as §2

For test [4], the target named is T3, DNA topoisomerase 2-alpha (Homo sapiens, UniProt P11388). The test is described as follows: Inhibition of human topoisomerase 2-mediated relation of supercoiled DNA at 500 uM after 60 mins.
Test [5] concerns MCF7. The test can be described thus: Growth inhibition of human MCF7 cells at 100 uM after 48 hrs by XTT assay. As to conditions: MCF7, 48 h, read-out: GI. Format: functional. A digest of the protocol:
(§3)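 XTT assay; HeLa, MCF7 and HepG2 seeded at 1.5 × 104, 2 × 104 and 3.5 × 10^4 cells/well in DMEM with 10% heat-inactivated FBS and penicillin/streptomycin, grown 24 h at 37 °C in 5% CO2. Compound added in DMEM-PS (100–500 μM) for 48 h, then XTT 4 h; OD at 450 nm, reference 650 nm. Etoposide 100 μM positive control; mean ± SEM.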
In general terms: Formazan colour is commonly taken as a measure of viable cells.

The test system of test [6] is HeLa. The test is described as follows: Growth inhibition of human HeLa cells at 100 uM after 48 hrs by XTT assay. As to conditions: read-out: GI. Format: functional. A digest of the protocol: as §3
The subject of test [7] is HepG2. The test is described as follows: Growth inhibition of human HepG2 cells at 100 uM after 48 hrs by XTT assay. The format is functional. Conditions: HepG2, 48 h, read-out: GI. The gist of the method: as §3
The target of test [8] is T3, DNA topoisomerase 2-alpha. The test is described as follows: Inhibition of human topoisomerase 2-mediated relation of supercoiled DNA after 60 mins.
Test [9] addresses T3, DNA topoisomerase 2-alpha. The test can be described thus: Inhibition of human topoisomerase 2-mediated relation of supercoiled DNA at 100 to 1000 uM after 60 mins.
Test [10] has as its target T2, DNA topoisomerase 1 (Homo sapiens). The test is described as follows: Inhibition of human topoisomerase 1-mediated relation of supercoiled DNA at 100 uM after 45 mins. A digest of the protocol:
as §2

Test [11] concerns Triticum aestivum. The test can be described thus: Inhibition of wheat germ topoisomerase 1-mediated relaxation of supercoiled DNA at 75 uM after 45 mins. The gist of the method: as §1
Test [12] relates to Triticum aestivum. The test can be described thus: Inhibition of wheat germ topoisomerase 1-mediated relaxation of supercoiled DNA at 1000 uM after 45 mins. The gist of the method:
as §1

Test [13] has as its target T3, DNA topoisomerase 2-alpha. The test is described as follows: Inhibition of human topoisomerase 2-mediated relation of supercoiled DNA at 100 uM after 60 mins.
The test system of test [14] is MCF7. The test is described as follows: Growth inhibition of human MCF7 cells after 48 hrs by XTT assay. Format: functional, cell-based. Conditions: MCF7, 48 h. The gist of the method: as §3
Test [15] concerns HeLa. The test can be described thus: Growth inhibition of human HeLa cells after 48 hrs by XTT assay. The format is functional, cell-based. The gist of the method: as §3
Test [16] has as its system HepG2. The test is described as follows: Growth inhibition of human HepG2 cells after 48 hrs by XTT assay. Format: functional, cell-based. As to conditions: HepG2, 48 h. The gist of the method: as §3
Test [17] concerns the target T3, DNA topoisomerase 2-alpha. The test can be described thus: Inhibition of human topoisomerase 2-mediated relation of supercoiled DNA at 400 uM after 60 mins.
Test [18] deals with T3, DNA topoisomerase 2-alpha. The test can be described thus: Inhibition of human topoisomerase 2-mediated relation of supercoiled DNA at 800 uM after 60 mins.

As usually defined, the inhibition is the relative decrease from the control value, in per cent. One may read the IC50 as the point on the concentration scale where inhibition reaches its midpoint.

T3 sequence (P11388 whole entry): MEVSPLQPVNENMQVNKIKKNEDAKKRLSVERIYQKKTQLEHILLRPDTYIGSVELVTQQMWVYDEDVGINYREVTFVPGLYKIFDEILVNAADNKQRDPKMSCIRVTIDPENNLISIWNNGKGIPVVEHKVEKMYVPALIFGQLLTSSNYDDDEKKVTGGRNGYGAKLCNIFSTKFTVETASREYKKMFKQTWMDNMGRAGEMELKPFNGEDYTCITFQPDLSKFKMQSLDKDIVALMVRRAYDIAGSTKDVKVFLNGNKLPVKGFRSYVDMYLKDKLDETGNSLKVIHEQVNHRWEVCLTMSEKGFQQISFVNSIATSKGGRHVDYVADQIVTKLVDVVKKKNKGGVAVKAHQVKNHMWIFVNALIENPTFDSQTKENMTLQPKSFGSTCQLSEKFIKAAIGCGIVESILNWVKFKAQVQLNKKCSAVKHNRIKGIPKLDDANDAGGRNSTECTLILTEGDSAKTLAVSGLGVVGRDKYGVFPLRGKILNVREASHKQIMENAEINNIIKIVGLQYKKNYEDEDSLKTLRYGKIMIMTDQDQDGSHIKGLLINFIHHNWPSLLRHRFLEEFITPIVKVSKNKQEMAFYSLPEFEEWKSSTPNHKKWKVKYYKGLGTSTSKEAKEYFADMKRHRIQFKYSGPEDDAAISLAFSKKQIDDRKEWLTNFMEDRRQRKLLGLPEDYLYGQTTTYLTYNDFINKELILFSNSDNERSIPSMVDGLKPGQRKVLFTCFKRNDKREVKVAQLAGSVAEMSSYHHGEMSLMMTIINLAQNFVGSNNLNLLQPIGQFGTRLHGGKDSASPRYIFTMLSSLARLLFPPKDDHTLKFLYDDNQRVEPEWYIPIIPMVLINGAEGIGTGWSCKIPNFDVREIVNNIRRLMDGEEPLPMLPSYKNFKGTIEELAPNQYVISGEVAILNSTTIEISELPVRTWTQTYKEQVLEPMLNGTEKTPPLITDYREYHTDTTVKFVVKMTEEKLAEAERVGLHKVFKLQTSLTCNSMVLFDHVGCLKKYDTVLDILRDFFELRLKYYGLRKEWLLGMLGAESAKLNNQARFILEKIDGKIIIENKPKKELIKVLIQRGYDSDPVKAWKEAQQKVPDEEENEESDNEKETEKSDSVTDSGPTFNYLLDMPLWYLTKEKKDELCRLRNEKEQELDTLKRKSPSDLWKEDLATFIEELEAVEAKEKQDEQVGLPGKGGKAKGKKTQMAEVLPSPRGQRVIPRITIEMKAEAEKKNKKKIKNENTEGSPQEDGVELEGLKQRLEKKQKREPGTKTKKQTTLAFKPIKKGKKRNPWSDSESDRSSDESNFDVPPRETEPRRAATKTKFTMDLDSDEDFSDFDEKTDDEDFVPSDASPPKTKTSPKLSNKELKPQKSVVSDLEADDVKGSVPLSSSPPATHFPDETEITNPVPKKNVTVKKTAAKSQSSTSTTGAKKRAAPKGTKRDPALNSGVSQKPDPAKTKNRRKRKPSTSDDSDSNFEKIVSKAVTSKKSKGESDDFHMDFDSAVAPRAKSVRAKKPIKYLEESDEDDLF

`C[C@@H]1O[C@@H](Oc2cc(O)c3c(=O)c(O[C@@H]4O[C@H](CO)[C@H](O)[C@H](O)[C@H]4O[C@@H]4O[C@@H](C)[C@H](O)[C@@H](O)[C@H]4O)c(-c4ccc(O)cc4)oc3c2)[C@H](O)[C@H](O)[C@H]1O`: the inhibition result (in the test with Triticum aestivum [1]; in test [3]; in [4]) was “Active” in each case. Further, the results for the IC50 (in [2]; at DNA topoisomerase 1) were 150 µM and 260 µM, respectively.
With `COc1cc([C@@H]2c3cc4c(cc3[C@@H](O[C@@H]3O[C@@H]5CO[C@@H](C)O[C@H]5[C@H](O)[C@H]3O)[C@H]3COC(=O)[C@H]23)OCO4)cc(OC)c1O` [ETOPOSIDE], the inhibition of growth at 100 µM in the test on MCF7 [5], in the test on HeLa [6] and in the test on HepG2 [7] was 100% throughout.
As for `C[C@@H]1O[C@@H](Oc2cc(O)c3c(=O)c(O[C@@H]4OC[C@H](O)[C@H](O)[C@H]4O)c(-c4ccc(O)cc4)oc3c2)[C@H](O)[C@H](O)[C@H]1O`, the inhibition result (in the test with Triticum aestivum [1]; in [3]; in test [4]) was “Active” each time. Further, the IC50 worked out at 240 µM in test [2], 250 µM on DNA topoisomerase 1 and 330 µM in test [8]. Besides, the inhibition result in test [9] was “Dose-dependent effect”.
As for `C[C@@H]1O[C@@H](Oc2cc(O)c3c(=O)c(O[C@@H]4O[C@H](CO)[C@@H](O)[C@H](O)[C@H]4O)c(-c4ccc(O)cc4)oc3c2)[C@H](O)[C@H](O)[C@H]1O`, the inhibition entry (in the test on Triticum aestivum [1]; in test [4]) was “Active” in each case. For the same molecule, the IC50 in [2] came out at 350 µM; against DNA topoisomerase 1, 110 µM; in test [8], 600 µM. Also, the values for the inhibition in test [10], in test [3] and in [9] were 45%, 94% and “Dose-dependent effect”, respectively.
In the case of `C[C@@H]1O[C@@H](Oc2cc(O)c3c(=O)c(O[C@@H]4O[C@H](CO)[C@@H](O)[C@H](O)[C@H]4O[C@@H]4O[C@@H](C)[C@H](O)[C@@H](O)[C@H]4O)c(-c4ccc(O)cc4)oc3c2)[C@H](O)[C@H](O)[C@H]1O`, 220 µM corresponded to half-maximal inhibition on DNA topoisomerase 1 (IC50). Besides, the inhibition entry in test [3] and in [4] was “Active” in each case.
With `CC(=O)OC[C@]1(O)CO[C@H](Oc2c(-c3ccc(O)cc3)oc3cc(O[C@@H]4O[C@@H](C)[C@H](O)[C@@H](O)[C@H]4O)cc(O)c3c2=O)[C@H]1O`, the inhibition entry (in the test on Triticum aestivum [1]; in test [3]) was “Active” each time. Further, the IC50 in test [2] amounted to 120 µM; against DNA topoisomerase 1, 150 µM; in [8], 240 µM; with MCF7 [14] it was 350 µM; in the test on HeLa [15], 350 µM; in the test with HepG2 [16] it was 410 µM. Moreover, the inhibition with Triticum aestivum [11] is 44%; in the test with Triticum aestivum [12], 99%; in test [4] it was 88%; in test [13], 22%; in [9], “Dose-dependent effect”.
As for `C[C@@H]1O[C@@H](Oc2cc(O)c3c(=O)c(O[C@@H]4O[C@H](CO)[C@H](O)[C@H](O)[C@H]4O)c(-c4ccc(O)cc4)oc3c2)[C@H](O)[C@H](O)[C@H]1O`, the inhibition result (in the test on Triticum aestivum [1]; in [3]; in test [4]) was “Active” in each case. For the same molecule, the IC50 was determined as 200 µM in test [2] and 180 µM against DNA topoisomerase 1.
For `C[C@@H]1O[C@@H](Oc2cc(O)c3c(=O)c(O[C@H]4OC[C@@](O)(CO)[C@@H]4O)c(-c4ccc(O)cc4)oc3c2)[C@H](O)[C@H](O)[C@H]1O`, in [4], the inhibition entry is “Active”. In addition, the inhibition in [17] is 44%; in test [18], 80%; in test [9], “Dose-dependent effect”. The molecule also registered an IC50 in test [8] of 550 µM.
